ChEMBL document CHEMBL2401730, “The macrocyclic peptide natural product CJ-15,208 is orally active and prevents reinstatement of extinguished cocaine-seeking behavior” (J Nat Prod, 2013)
Calls of active or inactive are those of the source. Where a SMILES comes first, the peptide text is derived from it. [ ]: non-standard residue; d: D form.

Experiments:
Mus musculus [1] = test: Prevention of stress-induced reinstatement of extinguished cocaine seeking behavior in C57BL/6J mouse at 60 mg/kg, po qd for 2 days measured 3 hrs post last dose by forced swim test; format: functional, organism-based; parameters: dose 60 mg/kg
Outline: (§1)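 Counterbalanced CPP: four days of saline (30 min confinement), then cocaine 10 mg/kg sc 4 h later in the opposite compartment. Extinction followed over 3 weeks of twice-weekly tests. Oral 1:1:8 vehicle or 30/60 mg/kg given days 28-29, then either forced swim 3 h later or cocaine conditioning 30 min after day-29 dose. Place preference tested day 30 over 30 min; 12-16 mice/group; ANOVA/Tukey HSD.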

Mus musculus [2] = test: Prevention of stress-induced reinstatement of extinguished cocaine cocaine seeking behavior in C57BL/6J mouse at 30 mg/kg, po qd for 2 days measured 3 hrs post last dose by forced swim test; format: functional, organism-based; parameters: dose 30 mg/kg; outline: as §1
Mus musculus [3] = test: Antinociceptive activity in C57BL/6J mouse at 60 mg/kg, po after 140 mins by warm water tail withdrawal assay; format: functional, organism-based; parameters: dose 60 mg/kg
Outline: (§2)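 Adult male C57BL/6J mice (20-25 g); baseline tail-withdrawal latency in 55 °C water measured, then oral dosing in 1:1:8 ethanol/Tween 80/0.9% saline vehicle. Latency re-measured repeatedly over time, 15 s cut-off. %antinociception = 100×(test−control)/(15−control). ED50 with 95% CI; 7-24 mice/group; repeated-measures ANOVA at 10 min intervals for hour 1 and hour 2.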

Mus musculus [4] = test: Neurotoxicity in C57BL/6J mouse assessed as sedative effect at 10 to 60 mg/kg, po after 60 mins by rotarod test; format: toxicity, organism-based; parameters: dose 10-60 mg/kg, route oral; conditions: in vivo, 1 h
Outline: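 Seven habituation trials, with the last used as baseline. Male C57BL/6J mice then received oral vehicle (1:1:8) or 10 or 60 mg/kg; the U50,488 comparator was given 10 mg/kg ip. Accelerating rotorod (0-20 rpm, 180 s maximum) over 60 min. Latency to fall expressed as % change from baseline; 7-8 mice/group; two-way ANOVA.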

Mus musculus [5] = test: Antagonist activity at kappa opioid receptor in po dosed C57BL/6J mouse assessed as inhibition of icv dosed U50,488-induced antinociception effect incubated for 3 hrs prior to testing by warm water tail withdrawal assay; format: functional, organism-based
Outline: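 Male C57BL/6J mice (20-25 g) given test agent orally in 1:1:8 ethanol/Tween 80/saline; 3 h later U50,488 given ip (10 mg/kg, in saline) or icv (30 nmol), with tail-withdrawal testing in 55 °C water 40 or 20 min afterwards, respectively. 15 s cut-off; % antinociception calculated from baseline latency. 8 mice/group; one-way ANOVA with Tukey HSD.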

Mus musculus [6] = test: Antinociceptive activity in po dosed C57BL/6J mouse after 40 mins by warm water tail withdrawal assay; format: functional; outline: as §2
Mus musculus [7] = test: Prevention of cocaine-induced reinstatement of extinguished cocaine seeking behavior in C57BL/6J mouse at 30 to 60 mg/kg, po qd for 2 days followed by additional cycle of cocaine place conditioning at 30 mins post last dose measured on day 3; format: functional, organism-based; outline: as §1
Mus musculus [8] = test: Antinociceptive activity in C57BL/6J mouse at 1 to 60 mg/kg, po after 60 mins by warm water tail withdrawal assay; format: functional, organism-based; outline: as §2
Mus musculus [9] = test: Antagonist activity at kappa opioid receptor in po dosed C57BL/6J mouse assessed as inhibition of ip dosed U50,488-induced antinociception effect incubated for 3 hrs prior to testing by warm water tail withdrawal assay
Mus musculus [10] = test: Antinociceptive activity in C57BL/6J mouse at 0.3 mg/kg, po after 60 mins by warm water tail withdrawal assay; format: functional, organism-based; parameters: dose 0.3 mg/kg; outline: as §2
Mus musculus [11] = test: Antinociceptive activity in C57BL/6J mouse at 1 to 30 mg/kg, po after 120 mins by warm water tail withdrawal assay; format: functional, organism-based; outline: as §2

O=C1N[C@@H](Cc2ccccc2)C(=O)N2CCC[C@@H]2C(=O)N[C@@H](Cc2ccccc2)C(=O)N[C@H]1Cc1c[nH]c2ccccc12 (cyclo(FWF[dP]))
Activity (Mus musculus [1]): Active | Activity (Mus musculus [2]): inactive | Activity (Mus musculus [3]): Active | Activity (Mus musculus [4]): Non-toxic | inhibition (Mus musculus [5]): Dose-dependent effect | ED50 (Mus musculus [6]): 3.49 mg/kg | Activity (Mus musculus [7]): Active | Activity (Mus musculus [8]): Active | inhibition (Mus musculus [9]): Dose-dependent effect | Activity (Mus musculus [10]): inactive | Activity (Mus musculus [11]): inactive
